Drawing on ChEMBL document CHEMBL3132746, “Development of CBAP-BPyne, a probe for γ-secretase and presenilinase” (Medchemcomm, 2014), this text covers inhibition, Activity and IC50 for three molecules.

Each structure is given as a SMILES string. The source made the active and inactive calls. The rule behind the calls is not given here.

In test [1] the target is Presenilin-1 (Homo sapiens) (UniProt P49768). In words: Inhibition of PS1 PSase activity in human HeLa cells assessed as accumulation of full length protein at 1 to 10 uM after 4 days by Western blot analysis. The class given is cell-based. Summed up: (§1)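 HeLa cells treated 4 days at 1, 3 or 10 µM, with DMSO vehicle as control. Lysis in RIPA buffer; 15 µg lysate run on 12% Bis-Tris gel in MES buffer. Western blot with anti PS1-NTF antibody, scoring full-length PS1 and PS1-NTF bands.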
For orientation: Immunoblotting shows a protein as a band on a membrane.

In test [2] the target is Nicastrin (Homo sapiens) (UniProt Q92542). In words: Binding affinity to nicastrin in human HeLa cell membrane by photolabelling assay. Type of test: cell membranes. The gist of the method:
(§2)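 Photolabelling: 600 µg HeLa cell membrane diluted in PBS, preincubated with 2 µM CBAP or vehicle for 15 min at 37 °C. Then 20 nM probe for 1 h at 37 °C and UV irradiation (350 nm) for 45 min. Membranes pelleted and clicked to biotin azide (1 h, RT). Streptavidin pull-down overnight at 4 °C, biotin elution, Western blot with the relevant subunit antibody.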

Test [3] has as its system HeLa. In words: Binding affinity to Signal peptide peptidase in human HeLa cell membrane by photolabelling assay. Type of test: cell membranes. The gist of the method:
as §2

For test [4], the target named is Presenilin-1 (Homo sapiens) (UniProt P49768). In words: Binding affinity to PS1-NTF in human HeLa cell membrane by photolabelling assay. The class given is cell membranes. The gist of the method: as §2
In test [5] the target is Gamma-secretase subunit PEN-2 (Homo sapiens) (UniProt Q9NZ42). In words: Binding affinity to Pen-2 in human HeLa cell membrane by photolabelling assay. Type of test: cell membranes. Summed up:
as §2

In test [6] the target is Gamma-secretase. In words: Inhibition of gamma-secretase (unknown origin) expressed in CHO cells transfected with APP assessed as amyloid-beta42 production by cell based assay. The arrangement: species or system Homo sapiens.
Test [7] concerns the target Presenilin-1 (Homo sapiens) (UniProt P49768). In words: Binding affinity to PS1-CTF in human HeLa cell membrane by photolabelling assay. Type of test: cell membranes. Summed up: as §2
Test [8] concerns the target Gamma-secretase. In words: Inhibition of gamma-secretase (unknown origin) using Notch1 substrate assessed as Notch1-NICD production. The class given is protein-complex assay, Homo sapiens.
The target of test [9] is Gamma-secretase. In words: Inhibition of gamma-secretase (unknown origin) using APP substrate assessed as amyloid-beta40 production. Type of test: protein-complex assay, Homo sapiens.
Test [10] has as its system HeLa. In words: Binding affinity to Aph-1 in human HeLa cell membrane by photolabelling assay. The class given is cell membranes. The gist of the method: as §2
In test [11] the target is Presenilin-1 (Homo sapiens) (UniProt P49768). In words: Inhibition of PS1 PSase activity in human HeLa cells assessed as complete depletion of PS1-NTF protein at 1 to 10 uM after 4 days by Western blot analysis relative to control. The class given is cell-based. Summed up: as §1

Sequence of Nicastrin (Homo sapiens) (Q92542 whole entry): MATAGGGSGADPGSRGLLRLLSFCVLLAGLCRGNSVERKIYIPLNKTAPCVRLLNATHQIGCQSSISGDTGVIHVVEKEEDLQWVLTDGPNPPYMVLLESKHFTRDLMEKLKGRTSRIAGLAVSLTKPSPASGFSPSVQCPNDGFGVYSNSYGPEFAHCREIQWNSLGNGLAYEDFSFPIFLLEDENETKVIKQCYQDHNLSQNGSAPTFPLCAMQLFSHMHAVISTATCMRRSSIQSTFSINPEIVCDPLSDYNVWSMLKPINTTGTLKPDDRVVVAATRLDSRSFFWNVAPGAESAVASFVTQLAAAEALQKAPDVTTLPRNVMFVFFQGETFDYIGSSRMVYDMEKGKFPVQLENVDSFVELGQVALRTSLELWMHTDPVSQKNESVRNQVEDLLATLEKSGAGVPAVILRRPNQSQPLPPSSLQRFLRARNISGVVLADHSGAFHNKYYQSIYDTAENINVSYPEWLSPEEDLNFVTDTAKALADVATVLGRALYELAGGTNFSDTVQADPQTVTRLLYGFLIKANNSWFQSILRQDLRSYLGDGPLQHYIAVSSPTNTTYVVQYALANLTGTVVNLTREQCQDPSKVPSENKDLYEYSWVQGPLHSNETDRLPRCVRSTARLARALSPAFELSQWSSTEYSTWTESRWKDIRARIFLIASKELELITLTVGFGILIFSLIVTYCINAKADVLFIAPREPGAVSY
Sequence of Gamma-secretase subunit PEN-2 (Homo sapiens) (Q9NZ42 whole entry): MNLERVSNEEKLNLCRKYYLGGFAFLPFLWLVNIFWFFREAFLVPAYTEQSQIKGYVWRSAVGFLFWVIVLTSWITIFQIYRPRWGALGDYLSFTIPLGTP

Consider `CC(C)C[C@H](NC(=O)[C@H](Cc1ccccc1)C[C@@H](O)[C@H](Cc1ccccc1)NC(=O)OC(C)(C)C)C(=O)N[C@@H](Cc1ccccc1)C(N)=O`, for which the inhibition entry in test [1] is “inactive”.

`C#CCOc1ccc(C(=O)c2ccc(C(=O)N[C@@H](Cc3ccccc3)[C@H](O)C[C@@H](Cc3ccccc3)C(=O)N[C@@H](C)C(=O)N[C@@H]3N=C(C4CCCCC4)c4ccccc4NC3=O)cc2)cc1`: the outcome in test [2], in test [5], in test [7] and in test [10] was inactive. The outcome in [3] and in [4] was Active. Also, the IC50 in test [6] turned out to be 20 nM; in [8], 1 nM; in test [9], 0.91 nM. Also, the inhibition entry in test [1] is “Active”.

As for `C[C@H](NC(=O)[C@H](Cc1ccccc1)C[C@@H](O)[C@H](Cc1ccccc1)NC(=O)OC(C)(C)C)C(=O)N[C@@H]1N=C(C2CCCCC2)c2ccccc2NC1=O`, the outcome in test [2], in test [5], in test [7] and in test [10] was inactive. Moreover, the inhibition entry in test [11] and in test [1] was “Active” in each case. Further, the result in test [3] and in test [4] was Active. Also, the IC50 in [6] came out at 28 nM; in test [8], 0.56 nM; in [9], 0.7 nM.

As usually defined, the IC50 is the concentration at which inhibition is half-maximal.
